In ChEMBL document CHEMBL1165965, “Synthesis and structure-activity relationships of 1,2,3,4-tetrahydropyrido[2,3-b]pyrazines as potent and selective inhibitors of the anaplastic lymphoma kinase” (Bioorg Med Chem, 2010) one finds inhibition data, which are given here for ten compounds.

A value given as a limit tells only on which side of the number the result lay.

The target in assay [1] is Fibroblast growth factor receptor 3 (Homo sapiens) (UniProt P22607). As to the kind of experiment: Inhibition of FGFR3 at 1 uM. The essentials:
(§1)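 Single-concentration screen on the Ambit KINOMEscan platform, run against a panel of 250–400 kinases. Per-kinase inhibition was also summarized as S(90), the fraction of kinases inhibited by more than 90%.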

Assay [2] addresses Calcium/calmodulin-dependent protein kinase type II subunit beta (Homo sapiens) (UniProt Q13554). Nature of the assay: Inhibition of CAMK2B at 1 uM. The procedure, abridged: (§2)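 Ambit KINOMEscan screen at a single concentration across a 250–400 kinase panel, recorded as percent inhibition. Selectivity was expressed as S(90), the fraction of kinases inhibited >90%.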
Assay [3] deals with Serine/threonine-protein kinase 10 (Homo sapiens) (UniProt O94804). As to the kind of experiment: Inhibition of LOK at 1 uM. The procedure, abridged: as §1
Chain of Serine/threonine-protein kinase 10 (Homo sapiens) (O94804 whole entry, looked up): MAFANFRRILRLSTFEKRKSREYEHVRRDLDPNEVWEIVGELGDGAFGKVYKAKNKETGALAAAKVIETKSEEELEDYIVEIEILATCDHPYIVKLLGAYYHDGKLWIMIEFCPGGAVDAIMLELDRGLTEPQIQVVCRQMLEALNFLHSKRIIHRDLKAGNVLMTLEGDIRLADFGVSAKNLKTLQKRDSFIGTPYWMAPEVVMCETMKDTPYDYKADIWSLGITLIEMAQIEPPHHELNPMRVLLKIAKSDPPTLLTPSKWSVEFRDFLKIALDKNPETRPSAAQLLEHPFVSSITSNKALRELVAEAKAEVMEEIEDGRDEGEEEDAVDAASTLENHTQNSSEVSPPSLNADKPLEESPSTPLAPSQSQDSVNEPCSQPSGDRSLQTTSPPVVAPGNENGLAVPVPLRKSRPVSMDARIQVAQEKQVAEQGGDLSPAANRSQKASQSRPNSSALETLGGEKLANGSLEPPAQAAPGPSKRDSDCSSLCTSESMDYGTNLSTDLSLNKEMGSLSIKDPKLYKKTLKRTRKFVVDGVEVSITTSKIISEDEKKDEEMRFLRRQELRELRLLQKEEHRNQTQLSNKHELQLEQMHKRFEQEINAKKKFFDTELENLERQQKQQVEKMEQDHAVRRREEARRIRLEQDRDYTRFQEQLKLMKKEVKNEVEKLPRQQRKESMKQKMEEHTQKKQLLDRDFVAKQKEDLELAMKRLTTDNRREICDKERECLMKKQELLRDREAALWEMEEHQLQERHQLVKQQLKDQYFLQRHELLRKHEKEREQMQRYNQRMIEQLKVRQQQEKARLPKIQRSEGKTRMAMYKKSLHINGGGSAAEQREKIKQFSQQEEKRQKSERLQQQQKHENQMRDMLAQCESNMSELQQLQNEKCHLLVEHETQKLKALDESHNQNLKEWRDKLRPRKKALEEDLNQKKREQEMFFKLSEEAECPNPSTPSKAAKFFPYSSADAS
For assay [4], the system named is Tyrosine-protein kinase ABL1 (Homo sapiens), P00519 [Q252H]. Nature of the assay: Inhibition of ABL1 Q252H mutant at 1 uM. The essentials: as §2
The target in assay [5] is T1, Serine/threonine-protein kinase NLK (Homo sapiens) (UniProt Q9UBE8).
T1 sequence (whole entry): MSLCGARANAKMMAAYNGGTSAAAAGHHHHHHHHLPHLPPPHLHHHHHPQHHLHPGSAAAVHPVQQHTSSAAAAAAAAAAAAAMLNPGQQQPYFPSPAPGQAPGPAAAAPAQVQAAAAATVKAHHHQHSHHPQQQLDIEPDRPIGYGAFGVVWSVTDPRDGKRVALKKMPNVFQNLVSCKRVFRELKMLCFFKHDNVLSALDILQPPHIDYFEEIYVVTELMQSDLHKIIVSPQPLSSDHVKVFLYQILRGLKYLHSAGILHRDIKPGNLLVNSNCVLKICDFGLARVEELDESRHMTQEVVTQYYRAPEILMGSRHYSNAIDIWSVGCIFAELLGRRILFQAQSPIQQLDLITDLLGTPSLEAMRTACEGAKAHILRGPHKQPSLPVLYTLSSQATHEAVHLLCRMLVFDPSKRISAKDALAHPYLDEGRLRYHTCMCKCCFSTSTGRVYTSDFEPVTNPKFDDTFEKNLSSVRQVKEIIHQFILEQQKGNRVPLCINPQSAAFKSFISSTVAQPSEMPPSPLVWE
Nature of the assay: Inhibition of NLK at 1 uM.

Assay [6] concerns the target Macrophage-stimulating protein receptor (Homo sapiens) (UniProt Q04912). As to the kind of experiment: Inhibition of MST1R at 1 uM.
In assay [7] the target is T2, Serine/threonine-protein kinase Chk1 (Homo sapiens) (UniProt O14757).
T2 sequence (whole entry): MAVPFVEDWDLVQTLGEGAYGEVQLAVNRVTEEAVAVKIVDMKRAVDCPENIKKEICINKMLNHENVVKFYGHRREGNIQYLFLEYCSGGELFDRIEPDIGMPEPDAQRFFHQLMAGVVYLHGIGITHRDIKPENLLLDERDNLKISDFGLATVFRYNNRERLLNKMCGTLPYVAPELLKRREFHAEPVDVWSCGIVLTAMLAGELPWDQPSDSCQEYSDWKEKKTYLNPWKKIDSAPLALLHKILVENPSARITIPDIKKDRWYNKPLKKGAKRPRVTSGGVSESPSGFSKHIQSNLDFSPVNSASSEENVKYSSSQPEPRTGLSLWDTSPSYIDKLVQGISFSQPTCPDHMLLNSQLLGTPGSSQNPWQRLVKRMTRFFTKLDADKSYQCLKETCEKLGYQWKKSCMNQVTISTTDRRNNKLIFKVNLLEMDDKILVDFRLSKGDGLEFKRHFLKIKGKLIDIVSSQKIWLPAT
As to the kind of experiment: Inhibition of CHEK1 at 1 uM.

Assay [8] deals with T3, Rhodopsin kinase GRK7 (Homo sapiens) (UniProt Q8WTQ7).
T3 sequence (whole entry): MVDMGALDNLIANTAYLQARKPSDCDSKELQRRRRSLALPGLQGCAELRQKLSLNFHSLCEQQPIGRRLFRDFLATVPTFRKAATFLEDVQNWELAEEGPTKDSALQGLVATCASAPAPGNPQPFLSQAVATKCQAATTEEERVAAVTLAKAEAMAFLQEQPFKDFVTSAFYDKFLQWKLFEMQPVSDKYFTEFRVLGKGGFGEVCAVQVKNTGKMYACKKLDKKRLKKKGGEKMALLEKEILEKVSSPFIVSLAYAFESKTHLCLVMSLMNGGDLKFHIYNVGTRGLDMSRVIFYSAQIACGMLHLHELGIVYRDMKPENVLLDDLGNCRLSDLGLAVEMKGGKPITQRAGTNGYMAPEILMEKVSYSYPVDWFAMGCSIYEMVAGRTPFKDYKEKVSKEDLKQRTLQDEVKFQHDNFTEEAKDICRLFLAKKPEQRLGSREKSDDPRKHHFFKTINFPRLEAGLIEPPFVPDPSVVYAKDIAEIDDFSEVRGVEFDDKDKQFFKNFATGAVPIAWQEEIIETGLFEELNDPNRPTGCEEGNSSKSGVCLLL
Nature of the assay: Inhibition of GRK7 at 1 uM.

In assay [9] the target is T4, NUAK family SNF1-like kinase 2 (Homo sapiens) (UniProt Q9H093).
T4 sequence (whole entry): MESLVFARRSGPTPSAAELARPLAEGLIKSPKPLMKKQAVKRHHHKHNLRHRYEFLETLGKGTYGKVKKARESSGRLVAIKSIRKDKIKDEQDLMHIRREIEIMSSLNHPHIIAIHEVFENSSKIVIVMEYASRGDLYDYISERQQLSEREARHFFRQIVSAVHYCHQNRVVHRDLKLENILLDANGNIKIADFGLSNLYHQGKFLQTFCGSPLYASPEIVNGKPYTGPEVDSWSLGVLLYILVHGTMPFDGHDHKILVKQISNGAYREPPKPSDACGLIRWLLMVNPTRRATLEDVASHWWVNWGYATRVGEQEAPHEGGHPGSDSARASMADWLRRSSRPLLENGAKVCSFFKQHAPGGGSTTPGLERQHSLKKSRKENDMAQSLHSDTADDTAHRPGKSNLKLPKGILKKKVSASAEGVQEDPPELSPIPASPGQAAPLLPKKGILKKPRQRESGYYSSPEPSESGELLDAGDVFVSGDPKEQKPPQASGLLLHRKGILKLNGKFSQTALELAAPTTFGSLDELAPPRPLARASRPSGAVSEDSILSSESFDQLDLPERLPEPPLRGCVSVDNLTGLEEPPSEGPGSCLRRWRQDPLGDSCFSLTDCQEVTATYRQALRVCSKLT
As to the kind of experiment: Inhibition of SNARK at 1 uM.

For assay [10], the system named is Phosphatidylinositol 4,5-bisphosphate 3-kinase catalytic subunit alpha isoform (Homo sapiens), P42336 [M1043I]. Nature of the assay: Inhibition of PIK3CA M1043I mutant at 1 uM.
Chain of Phosphatidylinositol 4,5-bisphosphate 3-kinase catalytic subunit alpha isoform (Homo sapiens), P42336 [M1043I] (P42336 whole entry M1043I, canonical isoform): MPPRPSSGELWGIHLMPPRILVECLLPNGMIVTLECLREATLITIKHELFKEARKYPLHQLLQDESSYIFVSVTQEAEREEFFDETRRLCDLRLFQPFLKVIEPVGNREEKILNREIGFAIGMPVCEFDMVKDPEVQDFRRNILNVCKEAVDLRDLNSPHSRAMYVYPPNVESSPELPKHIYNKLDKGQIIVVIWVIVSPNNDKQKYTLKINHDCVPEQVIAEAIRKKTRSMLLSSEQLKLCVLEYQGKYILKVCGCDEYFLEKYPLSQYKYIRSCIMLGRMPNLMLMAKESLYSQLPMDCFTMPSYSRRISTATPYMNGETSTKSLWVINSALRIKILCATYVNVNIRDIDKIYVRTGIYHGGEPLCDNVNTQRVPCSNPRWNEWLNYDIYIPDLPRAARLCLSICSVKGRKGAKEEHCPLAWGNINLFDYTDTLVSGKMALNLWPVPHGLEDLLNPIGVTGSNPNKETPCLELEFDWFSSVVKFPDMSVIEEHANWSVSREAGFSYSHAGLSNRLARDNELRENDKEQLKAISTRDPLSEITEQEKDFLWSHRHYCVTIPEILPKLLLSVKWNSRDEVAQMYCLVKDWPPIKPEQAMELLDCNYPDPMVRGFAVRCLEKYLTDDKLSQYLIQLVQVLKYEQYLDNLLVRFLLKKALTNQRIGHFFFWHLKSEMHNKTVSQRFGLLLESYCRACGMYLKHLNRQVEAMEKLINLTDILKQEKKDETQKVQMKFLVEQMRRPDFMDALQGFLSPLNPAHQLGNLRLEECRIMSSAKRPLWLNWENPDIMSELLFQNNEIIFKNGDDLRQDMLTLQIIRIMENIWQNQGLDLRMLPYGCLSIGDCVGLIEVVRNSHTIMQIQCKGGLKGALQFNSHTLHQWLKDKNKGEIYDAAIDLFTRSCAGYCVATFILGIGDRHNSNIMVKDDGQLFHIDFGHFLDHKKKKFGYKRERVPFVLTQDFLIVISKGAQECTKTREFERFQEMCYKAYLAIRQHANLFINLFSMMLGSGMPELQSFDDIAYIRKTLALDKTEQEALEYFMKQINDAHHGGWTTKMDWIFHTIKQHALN

Chain of Calcium/calmodulin-dependent protein kinase type II subunit beta (Homo sapiens) (Q13554 whole entry): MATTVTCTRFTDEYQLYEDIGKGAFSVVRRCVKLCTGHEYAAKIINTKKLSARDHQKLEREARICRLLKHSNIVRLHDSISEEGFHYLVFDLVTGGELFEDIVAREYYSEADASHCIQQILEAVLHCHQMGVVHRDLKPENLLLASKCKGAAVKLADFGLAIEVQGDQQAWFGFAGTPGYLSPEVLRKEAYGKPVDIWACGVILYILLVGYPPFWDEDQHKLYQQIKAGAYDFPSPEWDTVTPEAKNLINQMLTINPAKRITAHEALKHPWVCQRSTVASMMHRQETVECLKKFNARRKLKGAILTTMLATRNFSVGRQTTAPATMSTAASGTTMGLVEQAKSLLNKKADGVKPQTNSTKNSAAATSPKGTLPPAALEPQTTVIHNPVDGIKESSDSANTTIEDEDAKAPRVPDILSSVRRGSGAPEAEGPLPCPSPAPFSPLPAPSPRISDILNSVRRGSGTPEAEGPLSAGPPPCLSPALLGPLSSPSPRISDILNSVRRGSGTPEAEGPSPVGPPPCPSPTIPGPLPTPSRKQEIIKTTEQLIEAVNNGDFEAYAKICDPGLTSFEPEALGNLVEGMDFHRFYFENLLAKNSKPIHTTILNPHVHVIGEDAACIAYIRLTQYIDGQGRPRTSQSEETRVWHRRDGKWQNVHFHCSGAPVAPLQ
Chain of Macrophage-stimulating protein receptor (Homo sapiens) (Q04912 25-304 limits assumed): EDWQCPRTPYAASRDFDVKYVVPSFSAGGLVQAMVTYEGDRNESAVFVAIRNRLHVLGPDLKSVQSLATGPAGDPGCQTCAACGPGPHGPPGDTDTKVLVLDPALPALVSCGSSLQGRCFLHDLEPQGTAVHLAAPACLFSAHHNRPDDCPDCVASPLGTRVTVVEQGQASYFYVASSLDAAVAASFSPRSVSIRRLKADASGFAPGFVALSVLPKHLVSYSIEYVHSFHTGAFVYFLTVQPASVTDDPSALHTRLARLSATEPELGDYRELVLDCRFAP
Chain of Macrophage-stimulating protein receptor (Homo sapiens) (Q04912 310-1400 limits assumed): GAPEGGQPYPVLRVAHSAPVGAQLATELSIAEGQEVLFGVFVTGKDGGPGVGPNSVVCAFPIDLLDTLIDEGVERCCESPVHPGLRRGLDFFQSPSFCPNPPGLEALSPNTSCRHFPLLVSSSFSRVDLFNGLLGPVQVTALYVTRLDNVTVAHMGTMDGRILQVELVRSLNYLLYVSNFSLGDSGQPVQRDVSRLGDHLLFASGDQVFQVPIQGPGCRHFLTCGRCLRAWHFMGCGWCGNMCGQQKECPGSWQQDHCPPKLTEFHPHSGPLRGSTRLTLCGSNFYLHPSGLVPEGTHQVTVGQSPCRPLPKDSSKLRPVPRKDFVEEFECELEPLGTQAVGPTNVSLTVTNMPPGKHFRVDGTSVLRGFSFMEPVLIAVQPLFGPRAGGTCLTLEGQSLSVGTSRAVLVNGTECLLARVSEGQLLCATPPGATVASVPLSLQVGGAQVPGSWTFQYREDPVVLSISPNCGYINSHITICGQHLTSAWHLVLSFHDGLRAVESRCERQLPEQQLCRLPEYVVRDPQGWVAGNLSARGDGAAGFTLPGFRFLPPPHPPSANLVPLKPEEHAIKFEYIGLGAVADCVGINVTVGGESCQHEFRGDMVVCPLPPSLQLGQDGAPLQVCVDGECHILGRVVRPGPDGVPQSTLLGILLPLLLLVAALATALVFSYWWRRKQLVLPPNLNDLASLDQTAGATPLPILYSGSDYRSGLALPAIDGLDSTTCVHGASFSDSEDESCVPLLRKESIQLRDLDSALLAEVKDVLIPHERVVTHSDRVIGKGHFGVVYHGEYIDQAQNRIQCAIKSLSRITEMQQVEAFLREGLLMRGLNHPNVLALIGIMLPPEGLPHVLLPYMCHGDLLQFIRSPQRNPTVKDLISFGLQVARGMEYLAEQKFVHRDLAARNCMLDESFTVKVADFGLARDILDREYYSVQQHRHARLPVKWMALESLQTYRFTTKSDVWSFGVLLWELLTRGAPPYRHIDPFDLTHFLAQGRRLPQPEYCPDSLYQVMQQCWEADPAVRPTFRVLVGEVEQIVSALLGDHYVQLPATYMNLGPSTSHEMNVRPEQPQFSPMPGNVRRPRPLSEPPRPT
Chain of Fibroblast growth factor receptor 3 (Homo sapiens) (P22607 23-806 limits assumed): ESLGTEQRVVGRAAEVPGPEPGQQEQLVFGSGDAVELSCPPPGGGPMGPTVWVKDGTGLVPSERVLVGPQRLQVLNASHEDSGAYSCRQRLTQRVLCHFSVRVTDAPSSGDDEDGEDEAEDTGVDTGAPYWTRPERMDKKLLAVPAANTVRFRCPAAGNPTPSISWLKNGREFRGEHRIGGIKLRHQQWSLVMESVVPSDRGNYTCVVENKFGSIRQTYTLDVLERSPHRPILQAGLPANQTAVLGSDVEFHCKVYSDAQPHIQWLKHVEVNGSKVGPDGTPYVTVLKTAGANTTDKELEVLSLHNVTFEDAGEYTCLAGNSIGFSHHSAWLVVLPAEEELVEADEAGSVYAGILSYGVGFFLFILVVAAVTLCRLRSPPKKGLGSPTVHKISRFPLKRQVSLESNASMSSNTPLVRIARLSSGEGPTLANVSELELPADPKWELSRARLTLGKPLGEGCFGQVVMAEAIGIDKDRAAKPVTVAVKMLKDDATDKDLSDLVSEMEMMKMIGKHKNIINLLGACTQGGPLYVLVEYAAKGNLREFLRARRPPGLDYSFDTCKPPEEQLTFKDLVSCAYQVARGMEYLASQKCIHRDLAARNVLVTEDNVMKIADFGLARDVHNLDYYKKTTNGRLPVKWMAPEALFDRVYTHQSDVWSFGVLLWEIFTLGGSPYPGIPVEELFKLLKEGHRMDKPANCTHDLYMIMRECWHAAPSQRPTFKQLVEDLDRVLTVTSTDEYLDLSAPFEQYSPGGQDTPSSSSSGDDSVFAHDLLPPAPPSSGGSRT

In general, inhibition refers to the relative decrease from the control value, in per cent. Take `O=C(c1ccc(-c2cnc3c(c2)N(Cc2cc(Cl)ccc2C(F)(F)F)CCN3)cc1)N1CCCCC1`: the inhibition in assay [1], in assay [2], in assay [3], in assay [4] and in [5] was less than 50% throughout.

Turning to `CN1CCN(c2ccc(-c3cnc4c(c3)N(Cc3c(F)ccc(F)c3Cl)CCN4)cn2)CC1`, the inhibition was less than 50% in assay [6]; less than 50% in assay [7]; less than 50% in assay [8]; less than 50% in assay [1]; less than 50% in assay [2]; 90% in [9]. Moreover, the inhibition was less than 50% in assay [3], 72% in [4], less than 50% in assay [10] and less than 50% in assay [5].

For `COC1CCN(C(=O)c2ccc(-c3cnc4c(c3)N(Cc3cc(Cl)ccc3C(F)(F)F)CCN4)cc2)CC1`, the inhibition in assay [1], in assay [2], in assay [3], in assay [4] and in assay [5] was less than 50% in each case.

In the case of `O=C(O)c1ccc(-c2cnc3c(c2)N(Cc2cc(Cl)ccc2C(F)(F)F)CCN3)cc1`, the inhibition in assay [1], in assay [2], in assay [3], in [4] and in [5] was less than 50% in each case.

For the compound `FC(F)(F)c1ccc(Cl)cc1CN1CCNc2ncc(-c3ccnc(N4CCNCC4)c3)cc21`, the inhibition in [6] is less than 50%; in assay [7], less than 50%; in assay [8], 67%; in [1], less than 50%; in assay [2] it was less than 50%; in assay [9] it was 93%. Further, the inhibition in assay [3] was 66%; in [4], less than 50%; in [10], less than 50%; in [5] it was less than 50%.

`CN1CCN(c2ccc(-c3cnc4c(c3)N(Cc3cc(Cl)ccc3Cl)CCN4)cn2)CC1`: the inhibition is less than 50% in [6]; less than 50% in assay [7]; less than 50% in [8]; less than 50% in assay [1]; less than 50% in [2]; 81% in [9]. The inhibition in assay [3], in [4], in [10] and in assay [5] was less than 50% each time.

For the compound `O=C(c1ccc(-c2cnc3c(c2)N(Cc2cc(Cl)ccc2C(F)(F)F)CCN3)cc1)N1CCC(N2CCCC2)CC1`, the inhibition in [1] is less than 50%; in assay [2], less than 50%; in [3] it was less than 50%; in assay [4] it was 63%; in assay [5], less than 50%.

In the case of `CN1CCN(c2ccc(-c3cnc4c(c3)N(Cc3cc(Cl)ccc3C(F)(F)F)CCN4)cn2)CC1`, the inhibition in assay [6] was less than 50%; in assay [7] it was less than 50%; in [8], less than 50%; in assay [1] it was less than 50%; in assay [2], less than 50%; in assay [9], 85%. The inhibition in [3], in assay [4], in assay [10] and in assay [5] was less than 50% in each case.

On to `CC(=O)N1CCN(c2cc(-c3cnc4c(c3)N(Cc3cc(Cl)ccc3C(F)(F)F)CCN4)ccn2)CC1`, for which the inhibition was less than 50% in [6]; less than 50% in assay [7]; less than 50% in assay [8]; less than 50% in assay [1]; less than 50% in assay [2]; 71% in [9]. Also, the inhibition in [3], in [4], in assay [10] and in assay [5] was less than 50% each time.

Turning to `CN1CCN(c2ccc(-c3cnc4c(c3)N(Cc3cc(F)ccc3F)CCN4)cn2)CC1`, the inhibition is less than 50% in assay [6]; less than 50% in assay [7]; less than 50% in assay [8]; less than 50% in assay [1]; less than 50% in [2]; 90% in assay [9]. Also, the inhibition in [3], in assay [4], in assay [10] and in [5] was less than 50% in each case.
